EP2 antag: EP2 receptor (human) inhibition. C6 glioma cells expressing human EP2, cAMP TR-FRET; cells stimulated with saturating PGE2. inhibition, % at 25 µM. hit rate 0.52% among 260,000;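 active = percent inhibition above 40 after rounding to a whole number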;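 also: rat C6 glioma host cells with rolipram phosphodiesterase inhibitor present; the protocol text gives 20 µM as final concentration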
CHO parental Ca: counter-screen for OX1R antagonists: effect in parental CHO cells | parental CHO-K1, ATP-induced calcium, Fluo-8 fluorescence | AID 463079 | hit rate 0.63% among 330,000 | inhibition, % at 5.6 µM;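 active = inhibition above that plate's mean sample inhibition plus 3 SD, cut at about 26% in these data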
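Measured by: calcium-sensitive Fluo-8 fluorescence / Test system: CHO parental line / Controls: ATP-challenged DMSO wells low, unchallenged DMSO wells high / Measure: % inhibition / Compound: single nominal dose of 5.6 µM per compound / Replicates: single well per compound, no replicates / Reagent: ATP as calcium-mobilizing challenge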
OX1R antag-1: OX1R (human) antagonism; OX1R-expressing cells, FRET antagonist read-out; inhibition, % at 6.6 µM; hit rate 1.8% among 330,000; AID 485270; in the data active = inhibition mostly above about 38%, no sharp cut-off; inactive = mostly below about 40%
Target sequence (O43613 whole entry, looked up): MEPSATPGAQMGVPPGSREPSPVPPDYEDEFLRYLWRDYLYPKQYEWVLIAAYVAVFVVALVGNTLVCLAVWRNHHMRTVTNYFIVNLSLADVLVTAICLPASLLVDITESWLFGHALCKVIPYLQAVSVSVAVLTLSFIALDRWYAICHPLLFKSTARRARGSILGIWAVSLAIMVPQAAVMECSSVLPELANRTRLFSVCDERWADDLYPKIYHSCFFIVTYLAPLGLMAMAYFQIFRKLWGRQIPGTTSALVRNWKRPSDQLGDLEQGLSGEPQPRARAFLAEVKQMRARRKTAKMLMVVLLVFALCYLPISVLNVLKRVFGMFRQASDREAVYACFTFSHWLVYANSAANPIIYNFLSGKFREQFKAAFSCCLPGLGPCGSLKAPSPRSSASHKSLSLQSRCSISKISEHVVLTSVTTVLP
GPR7 antagonist: blocks human GPR7 receptor signaling; P48145; GPR7-expressing cells, fluorescence antagonist assay; inhibition, % at 4.4 µM; hit rate 1.1% among 290,000; in the data active = inhibition above about 16%, passing the limit was not always enough;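 also: cells stimulated with the agonist NPW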
OX1R antag-2: human HCRTR1 antagonism. O43613. CHO/OX1R cells, Fluo-8 calcium fluorescence, orexin A. inhibition, % at 5 µM. hit rate 0.43% among 330,000;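 active = inhibition above its plate's threshold, mean inhibition of all tested compounds on the plate plus 3 SD, cut at about 37% in these data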
EP2 mod: EP2 receptor (human) modulation. hit rate 0.83% among 260,000. induction, % at 25 µM. P43116. EP2-expressing cells, cAMP HTRF FRET, PGE2 co-stimulation;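 active = compounds whose cAMP rise, as percent of the full-agonist control response, exceeds 60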;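 also: rat C6 glioma line stably carrying human EP2 under a CMV promoter; the protocol text gives 20 µM as final concentration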
GPR7 antag conf: human GPR7 antagonism, confirmation assay; shares compounds with GPR7 antagonist; AID 1952; hit rate 52% among 2,400; inhibition, % at 4.4 µM; GPR7-expressing cells, calcium fluorescence antagonist mode; in the data active = inhibition above about 24%;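 also: stimulated with the GPR7 agonist NPW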
MCHR1 antagonist: counter-screen for GPR7 antagonists: antagonists of human MCHR1; shares compounds with GPR7 antagonist; MCHR1-expressing cells, fluorescence antagonist assay; inhibition, % at 4.4 µM; hit rate 62% among 2,400; AID 2148; in the data active = inhibition above about 22%
Numbers stand for hits; - = inactive; . = no result shown. Only some compounds are listed: those with a hit (about 3.7% of all), similar ones and a draw of the others.

SMILES	EP2 antag	CHO parental Ca	OX1R antag-1	GPR7 antagonist	OX1R antag-2	EP2 mod	GPR7 antag conf	MCHR1 antagonist
O=C(O)Cn1c(=O)c2c3c(sc2n(Cc2ccccc2F)c1=O)CCCC3	.	-	-	-	-	.	.	.
NNC(=S)NCc1ccco1	-	-	-	-	-	-	.	.
CN(C(=O)COC(=O)c1cc(S(=O)(=O)N2CCOCC2)c(Cl)cc1Cl)C1CCS(=O)(=O)C1 (stereo unspecified)	-	-	-	26	-	-	-	-
Cc1ccc(NS(=O)(=O)c2ccc(C(=O)NCC(c3ccco3)N(C)C)cc2)cc1 (stereo unspecified)	.	-	-	34	-	.	52	43
COc1cccc(CNC(=O)C2=Cc3cccc(OC)c3OC2)c1	-	-	-	33	-	-	-	-
CCCOc1ccc(C(=O)NNC(=S)NC(=O)c2ccccc2)cc1	.	56.0	-	41.8	77.8	.	59.7	62.2
O=[N+]([O-])c1cccc(-c2cnc3ccccc3n2)c1	-	-	-	-	-	-	.	.
Cc1cc(C(=O)OC(C)C(=O)NC2CCCCC2)c(C)o1 (stereo unspecified)	.	-	-	.	-	.	.	.
COc1cc(-c2nc3c4ccccc4nc(=S)n3[nH]2)cc(OC)c1OC	.	-	-	-	-	.	.	.
C[C@@H](C(=O)NCCc1ccccc1)N1C(=O)N2CCc3c([nH]c4ccccc34)[C@@]2(C)C1=O	.	-	-	24	-	.	-	27
Cc1ccc(S(=O)(=O)Nc2ccc(S(=O)(=O)N3CCc4ccccc43)cc2)cc1	-	.	.	.	.	-	.	.
O=C(CN(Cc1ccc2c(c1)OCO2)C(=O)Cn1nnc(-c2ccc(F)cc2)n1)NC1CCCC1	-	.	.	.	.	-	.	.
O=c1[nH]c(N2CCOCC2)nc2c1CN(C1CCCC1)CC2	-	.	.	.	.	-	.	.
O=[N+]([O-])c1ccc(CN2CCC(Cc3ccccc3)CC2)cc1	.	.	.	26	.	.	-	33
COc1ccccc1NS(=O)(=O)c1cc(NC(=O)c2ccc3c(c2)OCCO3)ccc1C	-	-	-	27.2	-	-	-	63.3
CCCN(CC(=O)Nc1ccc(F)c(F)c1F)CC(=O)Nc1c(Cl)cccc1Cl	-	-	-	22.4	-	-	25.2	25.0
COc1ccc(C(=O)NCc2nnc(SCC(=O)NCCc3ccccc3)o2)cc1	.	-	-	24	-	.	-	-
CC(C)=CCc1c(-c2ccc(O)cc2O)oc2cc3c(c(O)c2c1=O)C=CC(C)(C)O3	-	-	-	.	-	.	.	.
CCOC(=O)c1ccccc1N/C=C/C(=O)c1cccs1	-	-	-	-	-	-	.	.
COc1cc(C(=O)NCc2nnc(SCC(=O)N3CCc4ccccc43)o2)cc(OC)c1OC	.	-	-	30	-	-	-	-
Cc1ccc(C)c(N/C(N)=N/c2nc(C)cc(C)n2)c1	-	-	-	61	70	-	66	71
C#CCNC(=O)C1=C[C@@H](c2csc3ccccc23)C[C@@H](OCc2ccc(CO)cc2)O1	-	-	-	-	-	-	.	.
Cc1ccc2nc3nc(NCC4CCCO4)c(C(=O)NC4CCCC4)cc3c(=O)n2c1 (stereo unspecified)	-	-	-	-	-	-	.	.
CCn1c(SCC(=O)Nc2ccc(C(C)=O)cc2)nc2ccccc21	-	-	-	30	-	-	-	-
Cc1cc[n+](-c2[nH]c(=O)sc2/C=N/NC([S-])=Nc2ccccc2)cc1	-	-	-	-	-	-	.	.
SMILES	EP2 antag	CHO parental Ca	OX1R antag-1	GPR7 antagonist	OX1R antag-2	EP2 mod	GPR7 antag conf	MCHR1 antagonist
O=C(O)c1ccc(C(=O)c2ccccc2)c(C(=O)O)c1	-	.	.	.	.	-	.	.
Cc1cc2nc(-c3ccc(SCc4ccc(C#N)cc4)nc3)[nH]c2cc1C	-	-	-	33	-	-	55	66
COc1ccccc1-c1ccc(SCc2cccc(C)c2)nn1	-	48	-	64	-	-	41	74
Cc1nn(Cc2ccc(C(=O)Nc3ccccc3F)cc2)c(C)c1Cl	-	-	-	32	-	-	-	31
CNc1ccccc1C(C)(C)c1cc(-c2cc(C)cc(C)c2)no1	-	-	-	-	-	-	.	.
CCOc1ccc(-n2c(-c3ccc(OC)cc3)c[n+]3c2CCCCC3)cc1	-	-	-	36	-	-	55	49
CCOc1ccc(NC(=O)CN(C)C(=O)C2(c3ccccc3)CC2)cc1OCC	.	-	-	.	-	.	.	.
C=CCn1cc(CN2CCC(C(=O)Nc3cccc(-c4cccc(Cl)c4)c3)CC2)c(C)n1	.	-	-	41	-	.	41	58
N#Cc1ccc(NC(=O)Nc2cccc(C#N)c2)cc1	-	.	.	25	.	-	36	55
COc1cc(NC2c3ccccc3C(=O)N2Cc2ccc3c(c2)OCO3)cc(OC)c1OC (stereo unspecified)	-	-	-	26	-	-	-	-
O=C(c1ccccc1)c1ccc(Cn2cc(-c3ccccc3)nn2)cc1	.	-	-	41	-	.	47	61
CCc1cc2cccc(C)c2nc1SCC(=O)N1CCN(C(=O)c2ccco2)CC1	-	-	-	-	-	-	.	.
N#CC1(c2ccccc2)CCC(NCCc2ccccc2)CC1 (stereo unspecified)	.	-	-	40	-	.	-	-
Cn1c(=O)c2c(nc(CN3CCc4ccccc4C3)n2Cc2cccc(Cl)c2)n(C)c1=O	-	-	-	24	-	-	-	-
CCC1CCCCN1C(=O)c1sc2nc(C)nc(N(CC)CC)c2c1C (stereo unspecified)	-	-	-	25	-	-	-	-
COC(=O)[C@@H]1Cc2c([nH]c3ccccc23)C(C)N1C(=O)c1ccccc1 (stereo partly specified)	.	-	-	-	-	.	.	.
Nc1n[nH]c(N)c1N=Nc1cccc(C(F)(F)F)c1	.	-	-	41.0	-	.	38.4	35.9
COc1ccc(OC)c(NC(=O)c2ccc(NC3=NC4CS(=O)(=O)CC4S3)cc2)c1 (stereo unspecified)	.	-	-	-	-	.	.	.
COCCNc1c(-c2ccc(OC)c(O)c2)nc2cnccn12	.	.	.	.	.	-	.	.
CCC(OC(=O)C(CC(C)C)NC(=O)c1ccccc1)C(=O)Nc1nnc(C)s1 (stereo unspecified)	.	-	-	.	-	.	.	.
CC(c1ccon1)N(C)C(=O)CCc1nnc(C2(c3ccc(Cl)cc3)CCC2)o1 (stereo unspecified)	-	-	-	25.0	-	-	-	-
Cc1ccc2nc(NC(=O)c3ccco3)sc2c1	-	-	-	-	-	-	.	.
CC(=O)c1ccc(N2CCN(CC(O)COC(c3ccccc3)c3ccccc3)CC2)cc1 (stereo unspecified)	.	-	-	27	-	.	35	34
COc1cccc(NC(=O)c2cnsn2)c1	-	-	-	25	-	-	-	-
COc1ccc(NC(=O)CSc2nnc(-c3ccccc3)n2N)cc1	-	-	-	-	-	-	.	.
O=c1[nH]c(N2CCc3ccccc3C2)nc2c1CCC2	-	-	-	-	-	-	.	.

High-throughput results (PubChem BioAssay)
